Data on five compounds can be found in publication PMC9524580 (Neuropharmacology, 2022).

A word on the EC50: it is the concentration at which the effect is half-maximal. The low end stands for an effect from little substance, the high end for a need for much substance.

Entries after “also recorded” stand apart in the source; their conditions may differ.

For data set [1], the target named is high sensitivity (HS) α4(2)β2(3) nAChR (Homo sapiens, UniProt P17787+P43681). Format: cell-based. Particulars: for Effect on ACh-evoked peak-current responses of HS α4β2 receptors: 100 μM compound co-applied with control ACh (10 μM).
Chain of high sensitivity (HS) α4(2)β2(3) nAChR (P17787 26-502): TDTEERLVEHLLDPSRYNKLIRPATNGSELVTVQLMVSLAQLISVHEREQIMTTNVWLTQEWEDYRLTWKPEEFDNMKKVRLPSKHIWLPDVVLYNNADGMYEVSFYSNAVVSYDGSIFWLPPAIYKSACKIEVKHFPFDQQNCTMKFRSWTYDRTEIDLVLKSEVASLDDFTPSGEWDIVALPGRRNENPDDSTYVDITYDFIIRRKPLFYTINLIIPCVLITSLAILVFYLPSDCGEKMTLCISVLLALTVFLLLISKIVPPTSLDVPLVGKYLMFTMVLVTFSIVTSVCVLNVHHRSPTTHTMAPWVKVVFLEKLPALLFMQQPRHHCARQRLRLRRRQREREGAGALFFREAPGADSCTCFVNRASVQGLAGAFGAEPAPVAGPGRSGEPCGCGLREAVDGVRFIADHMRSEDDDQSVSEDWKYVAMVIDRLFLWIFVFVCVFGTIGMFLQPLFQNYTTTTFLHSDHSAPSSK
Chain of high sensitivity (HS) α4(2)β2(3) nAChR (P43681 29-627 limits assumed): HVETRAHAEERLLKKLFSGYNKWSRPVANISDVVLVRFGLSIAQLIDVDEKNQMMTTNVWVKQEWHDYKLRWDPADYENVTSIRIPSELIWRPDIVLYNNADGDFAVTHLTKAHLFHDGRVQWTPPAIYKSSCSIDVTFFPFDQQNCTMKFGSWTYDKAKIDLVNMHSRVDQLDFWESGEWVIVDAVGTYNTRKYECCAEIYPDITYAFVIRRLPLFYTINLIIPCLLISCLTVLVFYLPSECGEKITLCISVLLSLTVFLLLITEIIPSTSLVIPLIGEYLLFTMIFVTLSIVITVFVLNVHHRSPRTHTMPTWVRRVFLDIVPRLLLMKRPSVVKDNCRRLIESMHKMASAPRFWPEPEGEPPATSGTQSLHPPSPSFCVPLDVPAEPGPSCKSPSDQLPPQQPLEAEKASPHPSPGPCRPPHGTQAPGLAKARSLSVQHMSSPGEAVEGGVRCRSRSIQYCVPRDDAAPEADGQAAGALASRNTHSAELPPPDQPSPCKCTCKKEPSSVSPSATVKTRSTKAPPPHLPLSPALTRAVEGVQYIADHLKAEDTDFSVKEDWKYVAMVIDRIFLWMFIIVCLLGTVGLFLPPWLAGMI
Chain of high sensitivity (HS) α4(2)β2(3) nAChR (P17787 26-502): as the sequence (P17787 26-502) above
The target in data set [2] is low sensitivity (LS) α4(3)β2(2) nAChR (Homo sapiens, UniProt P17787+P43681). The data set can be described thus: Two-electrode voltage clamp of Xenopus oocytes expressing LS α4β2 nAChR. Format: cell-based. Particulars: for Effect on ACh-evoked peak-current responses of LS α4β2 receptors: 100 μM compound co-applied with control ACh (100 μM).
Chain of low sensitivity (LS) α4(3)β2(2) nAChR (P17787 26-502): as above
Chain of low sensitivity (LS) α4(3)β2(2) nAChR (P43681 29-627 limits assumed): as the sequence (P43681 29-627 limits assumed) above
Chain of low sensitivity (LS) α4(3)β2(2) nAChR (P43681 29-627 limits assumed): as above
The target of a further data set is human α7 nAChR (Homo sapiens, UniProt P36544). The data set can be described thus: Two-electrode voltage clamp of Xenopus oocytes expressing α7 nAChR. Format: cell-based. Particulars: for α7 net-charge response to compound co-applied with PNU-120596: 100 μM compound + 10 μM PNU-120596, compared to PNU-120596 alone or ACh control. Put shortly: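 Human α7 clone co-injected with human RIC3 in Xenopus oocytes. Oocytes were clamped at −60 mV at 24 °C and perfused at 2 ml/min with Ringer's (115 mM NaCl, 2.5 mM KCl, 1.8 mM CaCl2, 10 mM HEPES, 1 μM atropine, pH 7.2). […] Compound was 100 μM, alone or with 10 μM PAM; n = 6–8 oocytes; ANOVA.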
Chain of human α7 nAChR (P36544 23-502): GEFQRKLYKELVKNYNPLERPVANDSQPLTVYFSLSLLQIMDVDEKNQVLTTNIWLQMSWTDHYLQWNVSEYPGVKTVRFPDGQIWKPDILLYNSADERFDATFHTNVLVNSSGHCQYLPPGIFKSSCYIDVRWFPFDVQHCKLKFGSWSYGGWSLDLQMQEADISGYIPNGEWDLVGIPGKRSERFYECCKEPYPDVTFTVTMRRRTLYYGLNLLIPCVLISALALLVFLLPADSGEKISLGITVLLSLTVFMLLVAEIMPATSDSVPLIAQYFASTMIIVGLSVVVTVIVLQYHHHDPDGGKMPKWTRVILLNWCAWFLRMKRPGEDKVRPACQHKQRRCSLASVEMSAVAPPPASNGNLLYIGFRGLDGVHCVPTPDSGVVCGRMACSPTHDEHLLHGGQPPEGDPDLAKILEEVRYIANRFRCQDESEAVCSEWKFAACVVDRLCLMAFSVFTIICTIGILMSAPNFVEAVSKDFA

In another data set the target is α3β2 nAChR (Homo sapiens, UniProt P17787+P32297). Format: cell-based. As to conditions: 100 μM n-MP co-applied with 100 μM ACh. In short, it runs like this:
(§1)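 Xenopus oocytes were injected with human α3 plus β2 or β4 subunit RNA at alpha:beta ratios of 1:5 or 5:1. Two-electrode voltage clamp at −60 mV, 24 °C, with Ringer's (pH 7.2, 1 μM atropine) at 4 ml/min.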

The conditions of data set [3]: inferred from use as biomarker of coffee consumption; ref Bresciani et al., 2020; cited from earlier work.
The target in the next data set is α4(2)β2(2)α5 nAChR (Homo sapiens, UniProt P17787+P30532+P43681). The data set can be described thus: Two-electrode voltage clamp of Xenopus oocytes expressing α4β2α5 nAChR. The format is cell-based. Particulars: 100 μM n-MP co-applied with 10 μM ACh. In short, it runs like this: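 Human α4(2)β2(2)α5 receptors expressed in Xenopus laevis oocytes. Voltage-clamped at −60 mV and room temperature (24 °C), perfused at 4 ml/min with atropine-containing Ringer's, pH 7.2. […] At least five oocytes; mean ± S.D.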
Chain of α4(2)β2(2)α5 nAChR (P17787 26-502): as the sequence (P17787 26-502) above
Chain of α4(2)β2(2)α5 nAChR (P43681 29-627 limits assumed): as the sequence (P43681 29-627 limits assumed) above
Chain of α4(2)β2(2)α5 nAChR (P30532 23-468): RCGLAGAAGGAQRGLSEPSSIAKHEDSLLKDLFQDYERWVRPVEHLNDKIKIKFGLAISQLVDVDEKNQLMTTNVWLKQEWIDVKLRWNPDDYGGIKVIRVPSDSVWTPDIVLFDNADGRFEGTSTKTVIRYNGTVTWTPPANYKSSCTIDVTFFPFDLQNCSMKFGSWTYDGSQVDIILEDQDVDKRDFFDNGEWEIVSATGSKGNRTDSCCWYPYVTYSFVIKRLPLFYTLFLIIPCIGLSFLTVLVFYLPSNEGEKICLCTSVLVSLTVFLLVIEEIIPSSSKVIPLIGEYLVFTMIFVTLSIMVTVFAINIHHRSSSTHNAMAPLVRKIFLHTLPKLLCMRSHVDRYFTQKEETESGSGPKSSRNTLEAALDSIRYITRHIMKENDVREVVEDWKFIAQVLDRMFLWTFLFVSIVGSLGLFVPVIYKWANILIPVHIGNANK
For orientation: Two-electrode voltage clamp is typically applied to oocytes expressing channels or transporters.

The next data set concerns the target β3α4β2α6β2 nAChR (Homo sapiens, UniProt P17787+P43681+Q05901+Q15825). Format: cell-based. Particulars: 100 μM n-MP co-applied with 30 μM ACh. In short, it runs like this: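 Oocytes from female Xenopus laevis expressed human β3α4β2α6β2 from a linked-subunit concatamer. Two-electrode voltage clamp at −60 mV and 24 °C. Bath perfusion at 4 ml/min with Ringer's (115 mM NaCl, 2.5 mM KCl, 1.8 mM CaCl2, 10 mM HEPES, 1 μM atropine, pH 7.2). […] Responses were relative to the mean of the two controls; n = 6, mean ± S.D.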

The target of the next data set is α3β4 nAChR (Homo sapiens, UniProt P30926+P32297). Format: cell-based. As to conditions: 100 μM n-MP co-applied with 100 μM ACh; alpha:beta RNA 5:1 or 1:5 (either set). In short, it runs like this: as §1
Chain of α3β4 nAChR (P32297 32-505): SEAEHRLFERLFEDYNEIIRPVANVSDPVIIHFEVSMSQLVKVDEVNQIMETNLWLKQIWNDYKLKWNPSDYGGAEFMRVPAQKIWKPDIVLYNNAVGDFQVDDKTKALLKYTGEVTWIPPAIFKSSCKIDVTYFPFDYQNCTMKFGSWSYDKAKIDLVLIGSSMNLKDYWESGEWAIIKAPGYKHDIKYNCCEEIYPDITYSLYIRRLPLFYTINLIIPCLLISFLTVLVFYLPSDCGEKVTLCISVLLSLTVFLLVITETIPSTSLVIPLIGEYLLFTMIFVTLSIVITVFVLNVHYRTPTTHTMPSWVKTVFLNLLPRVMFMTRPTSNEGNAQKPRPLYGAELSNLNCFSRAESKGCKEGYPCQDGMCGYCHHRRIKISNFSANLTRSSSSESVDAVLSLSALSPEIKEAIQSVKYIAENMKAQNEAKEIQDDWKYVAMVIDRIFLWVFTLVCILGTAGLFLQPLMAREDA
Chain of α3β4 nAChR (P30926 22-498): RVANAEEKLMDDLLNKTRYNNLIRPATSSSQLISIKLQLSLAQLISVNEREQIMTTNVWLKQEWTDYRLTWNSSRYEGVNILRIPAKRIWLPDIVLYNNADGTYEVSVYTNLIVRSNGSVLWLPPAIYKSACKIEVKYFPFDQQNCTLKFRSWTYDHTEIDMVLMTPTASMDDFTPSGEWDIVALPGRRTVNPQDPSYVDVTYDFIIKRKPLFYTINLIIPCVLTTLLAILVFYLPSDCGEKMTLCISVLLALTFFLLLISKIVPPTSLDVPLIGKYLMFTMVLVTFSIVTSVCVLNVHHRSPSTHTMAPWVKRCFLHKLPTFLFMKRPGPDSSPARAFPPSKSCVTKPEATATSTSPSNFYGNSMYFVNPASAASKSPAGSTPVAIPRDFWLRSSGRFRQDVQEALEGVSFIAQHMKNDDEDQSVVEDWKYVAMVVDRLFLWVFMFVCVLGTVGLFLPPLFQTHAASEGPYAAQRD

Chain of α3β2 nAChR (P32297 32-505): as the sequence (P32297 32-505) above
Chain of α3β2 nAChR (P17787 26-502): as the sequence (P17787 26-502) above
Chain of β3α4β2α6β2 nAChR (Q05901 25-458 limits assumed): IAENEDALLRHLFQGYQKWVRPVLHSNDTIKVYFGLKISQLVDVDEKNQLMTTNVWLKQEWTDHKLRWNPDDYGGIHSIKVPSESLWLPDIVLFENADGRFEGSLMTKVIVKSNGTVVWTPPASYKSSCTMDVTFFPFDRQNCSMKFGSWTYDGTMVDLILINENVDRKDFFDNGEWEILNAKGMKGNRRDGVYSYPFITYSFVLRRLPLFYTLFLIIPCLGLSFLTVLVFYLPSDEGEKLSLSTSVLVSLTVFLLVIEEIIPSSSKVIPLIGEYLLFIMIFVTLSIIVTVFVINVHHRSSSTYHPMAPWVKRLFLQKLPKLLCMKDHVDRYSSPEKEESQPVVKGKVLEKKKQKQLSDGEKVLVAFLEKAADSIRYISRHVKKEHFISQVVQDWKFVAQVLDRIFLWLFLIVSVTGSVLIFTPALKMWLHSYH
Chain of β3α4β2α6β2 nAChR (P43681 29-627 limits assumed): as the sequence (P43681 29-627 limits assumed) above
Chain of β3α4β2α6β2 nAChR (P17787 26-502): as the sequence (P17787 26-502) above
Chain of β3α4β2α6β2 nAChR (Q15825 26-494): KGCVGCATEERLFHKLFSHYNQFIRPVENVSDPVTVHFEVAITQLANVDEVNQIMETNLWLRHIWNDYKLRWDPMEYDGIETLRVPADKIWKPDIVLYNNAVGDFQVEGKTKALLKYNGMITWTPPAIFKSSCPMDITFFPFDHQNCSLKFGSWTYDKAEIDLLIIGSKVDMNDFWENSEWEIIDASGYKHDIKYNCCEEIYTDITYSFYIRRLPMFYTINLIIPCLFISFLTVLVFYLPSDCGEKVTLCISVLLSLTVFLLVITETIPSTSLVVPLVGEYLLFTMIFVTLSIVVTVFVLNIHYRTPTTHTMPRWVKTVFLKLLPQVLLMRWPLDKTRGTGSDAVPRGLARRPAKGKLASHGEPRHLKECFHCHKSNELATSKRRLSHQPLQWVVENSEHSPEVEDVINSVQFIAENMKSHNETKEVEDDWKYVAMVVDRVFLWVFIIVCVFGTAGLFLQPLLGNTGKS
Chain of β3α4β2α6β2 nAChR (P17787 26-502): as the sequence (P17787 26-502) above

In the case of `CC(=O)OCC[N+](C)(C)C` [ACh, Acetylcholine chloride, reference compound], the “Imax, From replicates, Averages ± S.D.” value in data set [1] was 1.535 ± 0.080. Moreover, in data set [2], the “Imax, From Figure 7” value worked out at 2.327 ± 0.395 and the “Imax, From replicates, Averages ± S.D.” value was 2.290 ± 0.714.

With `Cn1c(=O)c2c(ncn2C)n(C)c1=O` [caffeine, reference compound], the “Effect on ACh-evoked peak-current responses of HS α4β2 receptors” value (“Effect … of HS α4β2 receptors” below) in data set [1] is “lacks significant nAChR activity”. Moreover, the “α7 net-charge response to compound co-applied with PNU-120596” value (shortened to “α7 net-charge response”) on human α7 nAChR is recorded as “lacks significant nAChR activity”. Also, in data set [2], the “Effect on ACh-evoked peak-current responses of LS α4β2 receptors” value (from here on “Effect … of LS α4β2 receptors”) is “lacks significant nAChR activity”.

Take `C[N+](C)(C)CCO` [choline]: on human α7 nAChR, the EC50 was ~200 µM and the “α7 net-charge response” value is “greater than the initial ACh controls”. Besides, the “Net charge Imax with PNU-120596 co-application versus applied alone” value on human α7 nAChR (10 μM PNU-120596) was “roughly 100 fold”.

`C[N+]1(C)CCCCC1` [dMP, 1,1-dimethylpiperidium]: the “Effect … of HS α4β2 receptors” value in data set [1] is reported as “decreasing the responses of HS receptors; also recorded: strongly inhibited”. On human α7 nAChR, the “α7 net-charge response” value is on record as “large responses”. Also, the “α7 response to compound applied alone” value on human α7 nAChR (100 μM compound, compared to 60 μM ACh control) is listed as “comparable to those stimulated by the control application of 60 μM ACh”. For the same compound, in data set [2], the “Effect … of LS α4β2 receptors” value is reported as “increasing the responses of LS receptors”.

Regarding `C[n+]1ccccc1` [n-MP, 1-methylpyridinium], the “Effect … of HS α4β2 receptors” value in data set [1] was “decreasing the responses of HS receptors; also recorded: decreasing those of HS receptors”. Also, the “Mode of action on HS α4β2 ACh-evoked responses” value in data set [1] (100 μM n-MP, ACh competition experiment) is given as “competitive antagonist”. Further, the “Effect of bath-applied n-MP on HS α4β2 ACh responses” value in data set [1] (varying bath concentrations, periodic 10 μM ACh applications) was “concentration-dependent, and only partially reversible, inhibition”. On human α7 nAChR, the “α7 net-charge response” value is “PAM-dependent responses”. The “Effect … of LS α4β2 receptors” value in data set [2] is “increasing the responses of LS receptors”. For the same compound, in data set [2] (100 μM n-MP, 10 to 100 μM ACh), the “Mode of action on LS α4β2 receptors” value was “working as a PAM at those intermediate concentrations”. In addition, in data set [2] (300 μM n-MP bath application), the “LS α4β2 ACh responses after n-MP washout” value is reported as “significant increases”. Further, in data set [2] (LS, ACh co-applied with 100 μM n-MP, relative to 100 μM ACh control), the “Imax of ACh, From Figure 7” value is on record as 1.824 ± 0.062. Moreover, in data set [2] (varying bath concentrations, periodic 100 μM ACh applications), the “Effect of bath-applied n-MP on LS α4β2 ACh responses” value is “small concentration-dependent increase”. In addition, the “Effect on ACh responses of α3β2 receptors with high levels of β2” value at α3β2 nAChR (alpha:beta RNA 1:5) is reported as “no effect”. The “Effect on ACh responses of α3β2 receptors with high levels of α3” value on α3β2 nAChR (alpha:beta RNA 5:1) is given as “significant potentiation”. For the same compound, in data set [3], the Bioavailability entry is recorded as “good bioavailability”. Besides, the “Effect on ACh responses of α4β2α5 receptors” value on α4(2)β2(2)α5 nAChR is given as “antagonist”. Further, the “Effect on ACh responses of α6-containing receptors” value at β3α4β2α6β2 nAChR was “no significant effect”. For the same compound, the “Effect on ACh responses of α3β4 receptors” value on α3β4 nAChR is “no effect”.
